Measured values collected from several papers.
Compare with care: the assays were run in different laboratories.
Target: Serine/threonine-protein kinase PLK3 (PLK3, Homo sapiens, UniProt Q9H4B4)

Compound	effect on	action	method	concentration	measurement	value
COc1cc(-c2cc(-c3ccc(N4CCNCC4)cc3)cnc2C)cc(OC)c1OC	enzyme activity	inhibitor	–	0.1 µM	inhibition	4%
COc1cc2c(Nc3ccc(Br)cc3F)ncnc2cc1OCC1CCN(C)CC1	cell-free assay	–	–	0.5 µM	remaining signal	95%
CCN(CC)CCNC(=O)c1c(C)[nH]c(/C=C2\C(=O)Nc3ccc(F)cc32)c1C	enzyme activity	inhibitor	–	10 µM	inhibition	-4%
O=C(Nc1cnn(-c2csc(C(=O)NC3COC3)c2)c1)Nc1ccccc1Cl	enzyme activity	inhibitor	–	5 µM	remaining activity	96.1%
CNC(=O)Nc1ccc2c(c1)[C@@]1(CC2)OC(=O)N(CC(=O)N(Cc2ccc(F)cc2)[C@@H](C)C(F)(F)F)C1=O	cell-free assay	–	competition with immobilised ligand	1 µM	remaining binding	84%
N#CCCc1ccc2c(c1)-c1[nH]c3ccc([N+](=O)[O-])cc3c1CC(=O)N2	cell-free assay	–	–	0.5 µM	remaining signal	99.7%
FC(F)(F)c1ccc2c(c1)nc(-c1cccnc1)n2C1CC1	cell-free assay	–	competition with immobilised ligand	1 µM	remaining binding	100%
Cc1ccc(C(=O)Nc2ccc(CN3CCN(C)CC3)c(C(F)(F)F)c2)cc1C#Cc1cnc2cccnn12	enzyme activity	inhibitor	–	23.5 nM	remaining activity	89%
Cc1ccc(Nc2nccc(N(C)c3ccc4c(C)n(C)nc4c3)n2)cc1S(N)(=O)=O	enzyme activity	inhibitor	–	0.3 µM	inhibition	-9%
COc1cc(Cl)c(C(=O)N[C@@H](CN[C@H]2CC[C@@H](N)CC2)Cc2ccc(C#N)cc2)cc1-c1ccc(CN[C@H](C)c2ccc(C)cc2)o1	enzyme activity	inhibitor	–	1 µM	remaining activity	105%
CN([C@@H]1CCc2c(CC(=O)O)c3cc(S(C)(=O)=O)ccc3n2C1)S(=O)(=O)c1ccc(F)cc1	cell-free assay	–	competition with immobilised ligand	1 µM	remaining binding	70%
CC(C)c1ccc(NC(=O)c2cccs2)c(-c2nc3ccccc3[nH]c2=O)c1	enzyme activity	inhibitor	–	1 µM	activity vs control	97%
COc1cc2ncnc(Nc3ccc(Oc4ccccc4)cc3C)c2cc1OC	enzyme activity	inhibitor	–	1 µM	inhibition	-1%
O=C(Nc1cnn(-c2csc(C(=O)NC3COC3)c2)c1)Nc1c(F)cccc1Cl	enzyme activity	inhibitor	–	5 µM	remaining activity	96%
CNC(=O)c1cc(Oc2ccc(NC(=O)Nc3ccc(Cl)c(C(F)(F)F)c3)cc2)ccn1	enzyme activity	inhibitor	–	10 µM	inhibition	-14%
CCOc1cc(-c2nncn2C)ccc1Nc1ncc2cc(C)nc(NCC(C)(C)C)c2n1	enzyme activity	inhibitor	FRET	1 µM	inhibition	19%
O=C(NC[C@@H]1[C@H]2CN(C(=O)OCc3cc(C(F)(F)F)cc(C(F)(F)F)c3)C[C@@H]12)c1ccc2[nH]nnc2c1	cell-free assay	–	competition with immobilised ligand	1 µM	remaining binding	89%
CCN(CC)c1ccc(C2=NNC(=O)CC2C)cc1[N+](=O)[O-] (stereo not shown)	enzyme activity	inhibitor	–	10 µM	remaining activity	104%
CS(=O)(=O)Nc1cccc(-c2csc(NC(=O)CSc3nc4nccnc4c(=O)n3CCc3ccccc3)n2)c1	enzyme activity	inhibitor	–	10 µM	inhibition	6%
C[C@@]1(Cc2ccc(C#N)cc2)C(=O)N(c2cc(Cl)cc(Cl)c2)c2ncc(C(=O)NC3(c4nc(C5CCC5)no4)CC3)n21	cell-free assay	–	competition with immobilised ligand	1 µM	remaining binding	100%
CCCS(=O)(=O)Nc1ccc(F)c(C(=O)c2c[nH]c3ncc(-c4ccc(Cl)cc4)cc23)c1F	enzyme activity	inhibitor	–	1 µM	inhibition	< 10%
CCOC(=O)c1cc2cc(-c3cc(C(=O)NCc4ccc(C(=O)O)cc4)nn3C)ccc2[nH]1	cell-free assay	–	competition with immobilised ligand	0.1 µM	remaining binding	70%
Cc1ccc(C(=O)NCc2ccsc2)cc1C#Cc1cn(C(C)C)c2ncnc(N)c12	enzyme activity	inhibitor	–	1 µM	activity vs control	118%
O=C1Nc2ccc(Cl)cc2C1=Cc1cc(Cl)c(O)c(Cl)c1	cell-free assay	–	–	0.5 µM	remaining signal	98.2%
O=C(N1CCS(=O)(=O)CC1)N1C[C@H](c2ccc(OC(F)(F)F)cc2)C[C@H](c2nc(C3CC3)no2)C1	cell-free assay	–	competition with immobilised ligand	1 µM	remaining binding	98%
